Rpn11 inh = inhibitors of human proteasome Rpn11; 360,000 compounds, 0.59% hits; inhibition, % at 20 µM; human 26S proteasome, Ub4-pepOG fluorescence polarization; 20S core pre-blocked with epoxomicin;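 active = inhibition at 20 µM, scaled to each plate's controls, above about 33%, limit read from the data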
Target sequence (O00487 whole entry, looked up): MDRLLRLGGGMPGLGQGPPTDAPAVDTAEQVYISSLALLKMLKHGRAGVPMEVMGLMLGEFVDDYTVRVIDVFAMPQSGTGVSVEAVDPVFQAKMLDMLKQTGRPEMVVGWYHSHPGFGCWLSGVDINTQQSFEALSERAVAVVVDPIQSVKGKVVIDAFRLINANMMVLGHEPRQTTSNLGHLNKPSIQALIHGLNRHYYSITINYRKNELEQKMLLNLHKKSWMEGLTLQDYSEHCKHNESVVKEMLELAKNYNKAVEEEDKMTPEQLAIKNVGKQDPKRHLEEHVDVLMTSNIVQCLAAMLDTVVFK
Scp-1 inhibitor = Scp-1 (human) phosphatase inhibition; Recombinant Scp1, phosphopeptide, malachite green phosphate absorbance; 340,000 compounds, 0.88% hits; inhibition, % at 20 µM; AID 493091; Q9GZU7;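 active = inhibition above about 50% at 20 µM, limit read from the data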;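 note: plate controls were DMSO wells with enzyme for no effect and wells lacking enzyme for full effect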
Target sequence (Q9GZU7 76-261 limits assumed): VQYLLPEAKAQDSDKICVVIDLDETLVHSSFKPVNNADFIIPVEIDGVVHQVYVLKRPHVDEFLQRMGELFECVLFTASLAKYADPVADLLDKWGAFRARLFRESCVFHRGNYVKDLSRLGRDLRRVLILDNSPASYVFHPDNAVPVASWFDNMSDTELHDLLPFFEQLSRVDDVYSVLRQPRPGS
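Test system: SCP-1 catalytic domain; Buffer or medium: Acidic Tris acetate buffer with magnesium and detergent; Also added: Phosphorylated 17-residue peptide substrate; Compound: single 20 µM dose, 1% DMSO; Schedule: enzyme reaction 45 min at room temperature, colour 5 min, stabilisation 30 min; Signal: Phosphate-binding colour reagent, absorbance read at 630 nm.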
STEP block = blocks human striatal-enriched tyrosine phosphatase. recombinant STEP, OMFP fluorogenic substrate, fluorescence. inhibition, % at 20 µM. 360,000 compounds, 0.25% hits;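 active = inhibition at 20 µM, scaled per plate between control wells, above about 37%, limit read from the data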;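 note: 0% = DMSO with enzyme and substrate and 100% = substrate only without enzyme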
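Test system: STEP tyrosine phosphatase / Reagent: OMFP at 25 µM / Doses: 20 µM, 1% DMSO / Read-out: percent inhibition scaled to no-enzyme and uninhibited-enzyme controls, plate-pattern corrected / Detection: FITC-channel fluorescence of OMFP product / Medium: Bis-Tris buffer pH 6.0, 2.5 mM DTT, 0.005% Tween 20 / Schedule: 20 min at room temperature, dark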
DNMT1 inh = inhibitors of human DNMT1 | DNMT1 molecular beacon, Hinp1I cleavage, fluorescence | inhibition (reported as % activation of signal), % at 10 µM | 360,000 compounds, 0.83% hits; in the data active = inhibition above about 50%
LMPTP inh = LMPTP (human) inhibition; recombinant LMPTP-A, OMFP fluorogenic substrate, fluorescence intensity; P24666; 360,000 compounds, 0.22% hits; inhibition, % at 20 µM;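 active = compounds that cut the enzyme signal by at least half of the control window in the single-dose screen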;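 note: plate controls were DMSO wells with enzyme plus substrate for no effect and substrate without enzyme for full effect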
Target sequence (P24666 whole entry, looked up): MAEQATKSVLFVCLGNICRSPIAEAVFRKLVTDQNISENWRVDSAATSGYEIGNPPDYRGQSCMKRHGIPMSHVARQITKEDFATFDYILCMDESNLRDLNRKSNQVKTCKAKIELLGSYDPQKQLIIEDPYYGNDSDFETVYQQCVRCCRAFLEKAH
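Assay system: LMPTP-A, protein tyrosine phosphatase of low molecular weight / Medium: pH 6.0 Bis-Tris buffer with DTT and Triton X-100 / Schedule: 50 min enzyme reaction at room temperature, protected from light / Measured by: endpoint fluorescence intensity from OMFP dephosphorylation / Read-out basis: % inhibition relative to no-enzyme and uninhibited control wells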
Scp1 confirm = confirmation of human Scp-1 phosphatase inhibitors; shares compounds with Scp-1 inhibitor; recombinant SCP-1 catalytic domain, phosphate release, malachite green absorbance; inhibition, % at 20 µM; 2,500 compounds, 61% hits; AID 540281;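 note: plate controls were DMSO with enzyme for no effect and buffer wells lacking enzyme for full effect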
MG interference = counter-screen for Scp-1 inhibitors: colorimetric interference; shares compounds with Scp-1 inhibitor; Colorimetric interference counterscreen, malachite green absorbance 630 nm; apparent inhibition (interference), % at 20 µM; 2,500 tested, under 10 active; AID 540313;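 note: compounds added after enzyme reaction finished so only phosphate colour detection is probed; plate controls were DMSO wells with completed Scp-1 reaction for no effect and substrate wells lacking enzyme for full effect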
Scp1 DSF = validation of human Scp-1 inhibitors by thermal shift binding | shares compounds with Scp-1 inhibitor | Recombinant SCP1, Sypro Orange thermal shift Tm | thermal shift relative to vanadate control, % at 40 µM | 1,500 compounds, 25% hits;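 active = substances whose mean melting-temperature shift, as a percentage of the reference inhibitor's shift, reaches about 5.3%, limit read from the data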;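 note: 0% = Tm of DMSO wells and 100% = Tm with sodium orthovanadate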
Numbers without * were called inactive. Rows were chosen to be rich in hits. Some 2% of all compounds tested hit in one or more screens of this group.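 Rule for the calls, unless noted: active = inhibition of at least 30% at 20 µM; inactive = the rest.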

Results for COc1ccc(C#Cc2c(-c3ccccc3)n(C)c3ccccc23)cc1 ?
Rpn11 inh: 10; Scp-1 inhibitor: -3; STEP block: -1; DNMT1 inh: -10; LMPTP inh: 3

Results for O=C(COC(=O)c1ccc(OC(F)(F)F)cc1)Nc1ncccn1 ?
Rpn11 inh: -16; Scp-1 inhibitor: 82*; STEP block: -2; DNMT1 inh: 20; LMPTP inh: -1; Scp1 confirm: 49*; MG interference: -6; Scp1 DSF: -5

How did O=C1C(=Cc2ccc(F)cc2)Cc2ccccc21 do in these assays?
Rpn11 inh: -1; STEP block: 2; DNMT1 inh: 5; LMPTP inh: 0

What do the screens show for `Cn1c2nc(=O)n(-c3ccccc3)c(=O)c-2nc2c1CCCC2`?
Rpn11 inh: -82; STEP block: -1; DNMT1 inh: 8; LMPTP inh: 5

How did CN1/C(=C\C(=S)NC(=O)c2ccc([N+](=O)[O-])cc2)C(C)(C)c2ccccc21 do in these assays?
Rpn11 inh: 16; Scp-1 inhibitor: 5; STEP block: 0; DNMT1 inh: 5; LMPTP inh: 3

What do the screens show for `COC(=O)C1=C(C(=O)OC)C2(OC1c1ccccc1C)C(=O)c1ccccc1C2=O` (stereo unspecified)?
Rpn11 inh: 8; Scp-1 inhibitor: 56*; STEP block: 2; DNMT1 inh: -2; LMPTP inh: 2; Scp1 confirm: -10; MG interference: -7

What do the screens show for `O=C(NC(Cc1ccccc1)c1nc2ccccc2[nH]1)C1CC(=O)N(c2ccc3c(c2)OCCO3)C1` (stereo unspecified)?
Rpn11 inh: 1; Scp-1 inhibitor: 72*; STEP block: -1; DNMT1 inh: -11; LMPTP inh: 0; Scp1 confirm: 34*; MG interference: -15; Scp1 DSF: -6

How did C[n+]1cccc(C(=O)N/N=C/c2ccc3c(c2)OCO3)c1 do in these assays?
Rpn11 inh: 2; Scp-1 inhibitor: 50*; STEP block: 1; DNMT1 inh: 0; LMPTP inh: 0; Scp1 confirm: 15; MG interference: -7

How did CC(C)NC(=O)CC1OC(=O)c2ccccc21 (stereo unspecified) do in these assays?
Rpn11 inh: -4; Scp-1 inhibitor: -9; STEP block: 2; DNMT1 inh: -1; LMPTP inh: -1

How did COc1ccc(/C=C/C(=O)NCC(=O)N=Nc2c(O)[nH]c3ccc([N+](=O)[O-])cc23)cc1 do in these assays?
Rpn11 inh: 0; Scp-1 inhibitor: 68*; STEP block: 13; DNMT1 inh: 6; LMPTP inh: 9; Scp1 confirm: 25; MG interference: -5

Results for CCOC(=O)C1CCN(C2CC(=O)N(c3ccc(OCC)cc3)C2=O)CC1 (stereo unspecified) ?
Rpn11 inh: -2; Scp-1 inhibitor: 52*; STEP block: 0; DNMT1 inh: 0; LMPTP inh: -2; Scp1 confirm: 15; MG interference: 0

How did Clc1ccc(Sc2oc(/C=N/n3cnnc3)cc2Br)cc1 do in these assays?
Rpn11 inh: -4; Scp-1 inhibitor: 98*; STEP block: 0; DNMT1 inh: 2; LMPTP inh: 0; Scp1 confirm: -15; MG interference: -15

What do the screens show for `Cc1nc(-c2cc(C#N)c(=O)[nH]c2C)cs1`?
Rpn11 inh: 0; Scp-1 inhibitor: -10; STEP block: 0; DNMT1 inh: -3; LMPTP inh: -2

What do the screens show for `Cc1cc(/C=N/Nc2ccc([N+](=O)[O-])cn2)c(C)n1-c1ccccc1`?
Rpn11 inh: 30; Scp-1 inhibitor: 6; STEP block: 13; DNMT1 inh: 1; LMPTP inh: 1

Results for Cc1cc(F)ccc1C(O)c1ncc(-c2ccccc2Cl)[nH]1 (stereo unspecified) ?
Rpn11 inh: -4; STEP block: -2; DNMT1 inh: 4; LMPTP inh: 1

What do the screens show for `O=C(Nc1cc([N+](=O)[O-])ccc1O)c1ccc2c(c1)C(=O)N(Cc1ccco1)C2=O`?
Rpn11 inh: 5; Scp-1 inhibitor: 55*; STEP block: 6; DNMT1 inh: 11; LMPTP inh: 6; Scp1 confirm: 25; MG interference: -16

Results for CN(Cc1ccccn1)C(=O)C1CCC(=O)N(Cc2cccc(C(F)(F)F)c2)C1 (stereo unspecified) ?
Rpn11 inh: 5; Scp-1 inhibitor: 1; STEP block: -1; DNMT1 inh: 1; LMPTP inh: 0

What do the screens show for `C[C@@H]1NC(=O)N(CCCn2ccnc2)C1=O`?
Rpn11 inh: 2; Scp-1 inhibitor: -14; STEP block: 0; DNMT1 inh: 7; LMPTP inh: -11

Results for O=C(O)CCCNC(=O)/C=C/c1ccco1 ?
Rpn11 inh: -8; Scp-1 inhibitor: 72*; STEP block: 4; DNMT1 inh: 88*; LMPTP inh: 4

Results for CC(C#N)Sc1ccc(S(=O)(=O)N(C)C2CCCCC2)cn1 (stereo unspecified) ?
Rpn11 inh: -1; Scp-1 inhibitor: 6; STEP block: -1; DNMT1 inh: -2; LMPTP inh: 0

Results for Nc1ccc(N(CCO)CCO)cc1 ?
Rpn11 inh: -29; Scp-1 inhibitor: -2; STEP block: -1; DNMT1 inh: -5; LMPTP inh: 0

Results for Cc1ccccc1CN1C[C@H]2CON(C)[C@H]2C[C@H]1c1cccc(Br)c1 ?
Rpn11 inh: -8; STEP block: 4; DNMT1 inh: -4; LMPTP inh: 3

What do the screens show for `O=C1CC(c2ccc(S(=O)(=O)Nc3cc(C(F)(F)F)cc(C(F)(F)F)c3)cc2)CN1` (stereo unspecified)?
Rpn11 inh: -3; Scp-1 inhibitor: -4; STEP block: -3; DNMT1 inh: -1; LMPTP inh: 2; Scp1 confirm: -5; MG interference: -8

Screening data as filed in PubChem BioAssay.
